Bioassay records: PubChem, several laboratories
Sampled rows, rich in hits. Any-hit rate of the full collection: about 1.9%.
IMP-1 inh-1 – blocks Pseudomonas aeruginosa IMP-1 metallo-beta-lactamase; purified IMP-1, nitrocefin hydrolysis, epi-absorbance fluorescence; inhibition, % at 5.6 µM; hit rate 0.45% among 290,000; AID 1556;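 active means inhibition above the mean plus 3 SD of all compounds in the same screening run, cut at about 4.5% in these data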;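 further: 0% = IMP-1 with DMSO and 100% = DMSO wells lacking enzyme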
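System – purified recombinant IMP-1 beta-lactamase · Input – IMP-1 dispensed at 0.2 nM · Timing – 15 min preincubation plus 25 min reaction at 25 °C · Signal – Epi-absorbance fluorescence, 480 nm excitation, 530 nm emission · Measure – percent IMP-1 inhibition derived from blank-referenced optical density · Controls – Enzyme-plus-DMSO low control, enzyme-free DMSO high control · Replication – singlicate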
T cell HTS – T cell immune modulators affecting CD8 T cell-vesicle binding. 2C CD8+ T cell-vesicle binding, flow cytometry; hits give low values. response (vesicle binding), % at 7 µM. hit rate 0.068% among 330,000. AID 2052;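 active means response, share of CD8 T cells binding vesicles, and their 90th percentile fluorescence all below set limits, cut at about 80% in these data, passing the limit was not always enough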;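 further: values below 100% mean blocked vesicle binding to the CD8+ T cells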
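Assay system: 2C TCR transgenic mouse naive CD8+ T cells, MACS-purified | Read-out: CD8+ gate FL2 mean fluorescence as % of same-row positive control | Signal: High-throughput flow cytometry with anti-B7-1 and anti-CD8 staining | Timing: Binding step 1.5 h, 37 °C, antibody labelling 20 min, ice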
CTSL1 counter – counter-screen for PFM18AAP inhibitors: inhibitors of F. hepatica cathepsin L1. recombinant F. hepatica cathepsin L1, Z-Leu-Arg-MCA fluorescence. inhibition, % at 5.96 µM. hit rate 0.49% among 300,000;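 active means inhibition above the mean of all tested compounds plus 3 SD, set per screening campaign, cut at about 17% in these data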;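 further: 0% = plate median of test compound wells and 100% = 1 µM Z-Phe-Ala-diazomethylketone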
VIM-2 inh – inhibitors of Pseudomonas aeruginosa VIM-2 metallo-beta-lactamase; purified VIM-2, nitrocefin hydrolysis, epi-absorbance fluorescence; inhibition, % at 5.6 µM; hit rate 0.89% among 290,000; AID 1527;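 active means inhibition above the mean of all tested compounds plus 3 SD, cutoff set per screening run, cut at about 7.5% in these data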;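 further: red hydrolysis product quenches plate fluorescence so inhibitors raise well fluorescence; 0% = enzyme with DMSO and 100% = DMSO without enzyme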
p-CIP stab down – lowers stability of the mouse p/CIP coactivator protein; Q05BA5; F442A p/CIP-EGFP cells, EGFP fluorescence, 16 h; decrease of EGFP signal, % at 10 µM; hit rate 0.01% among 290,000; AID 1984;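 active means EGFP signal decrease of at least 30% at 10 µM or well 3 SD below plate mean, unless failing retest; inactive means the rest, including hits failing retest or dose response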
SUMO HTRF inh – blocks human SUMOylation mediated by UBC9; AID 2006; HTRF SUMOylation assay, SAE1/SAE2 + UBC9, in vitro; P63279; hit rate 0.36% among 290,000; inhibition, % at 35 µM; in the data active means inhibition above about 50%, passing the limit was not always enough
Target sequence (P63279 whole entry, looked up): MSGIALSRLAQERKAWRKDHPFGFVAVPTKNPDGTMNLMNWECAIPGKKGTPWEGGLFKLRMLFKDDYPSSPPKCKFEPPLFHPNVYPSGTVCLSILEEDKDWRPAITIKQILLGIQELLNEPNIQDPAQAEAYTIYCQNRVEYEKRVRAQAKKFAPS
IMP-1 inh-2 – blocks IMP-1 metallo-beta-lactamase in VIM-2 selectivity screen; shares compounds with VIM-2 inh; inhibition, % at 5.6 µM; purified IMP-1, nitrocefin hydrolysis, epi-absorbance fluorescence; 1,300 tested, under 10 active; call rule not given here;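 further: 0% = enzyme with vehicle and 100% = vehicle without enzyme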
VIM-2 FRET ctr – inhibits VIM-2 in FRET assay to exclude epi-absorbance artifacts | shares compounds with VIM-2 inh | inhibition, % at 5.6 µM | hit rate 23% among 1,300 | AID 1857 | purified VIM-2, CCF2 FRET substrate hydrolysis;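 active means inhibition above the mean of all tested compounds plus 3 SD, cut at about 19% in these data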;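 further: 0% = VIM-2 plus DMSO and 100% = no enzyme wells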
TEM-1 counter – TEM-1 inhibition, counter-screen for VIM-2 inhibitors; shares compounds with VIM-2 inh; Purified TEM-1, nitrocefin hydrolysis, epi-absorbance fluorescence; inhibition, % at 5.6 µM; hit rate 3% among 1,300; AID 1866;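 active means inhibition above that campaign's mean inhibition plus 3 SD, cut at about 0.46% in these data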;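 further: 0% = TEM-1 with DMSO and 100% = TEM-1 with 100 µM potassium clavulanate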
Target sequence (P62593 whole entry, looked up): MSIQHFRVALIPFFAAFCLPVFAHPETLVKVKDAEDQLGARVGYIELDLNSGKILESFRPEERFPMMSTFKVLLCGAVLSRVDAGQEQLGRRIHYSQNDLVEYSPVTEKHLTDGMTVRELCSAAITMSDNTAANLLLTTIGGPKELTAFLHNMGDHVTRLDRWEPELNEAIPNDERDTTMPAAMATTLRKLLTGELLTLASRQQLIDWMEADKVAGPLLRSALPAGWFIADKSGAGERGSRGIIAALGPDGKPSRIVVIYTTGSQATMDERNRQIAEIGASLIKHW
VIM-2 confirm 2 – confirmation of P. aeruginosa VIM-2 metallo-beta-lactamase inhibitors; shares compounds with VIM-2 inh; purified VIM-2, nitrocefin hydrolysis, epi-absorbance; inhibition, % at 5.6 µM; hit rate 96% among 1,300; AID 2187;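 active means inhibition of the VIM-2 beta-lactamase enzyme above about 11% from the earlier first-round screen, limit read from the data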;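 further: 0% = VIM-2 with DMSO and 100% = buffer wells without enzyme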
Starred values were filed as active, the others as inactive; i = inactive; . = no result given.

SMILES | IMP-1 inh-1 | T cell HTS | CTSL1 counter | VIM-2 inh | p-CIP stab down | SUMO HTRF inh | IMP-1 inh-2 | VIM-2 FRET ctr | TEM-1 counter | VIM-2 confirm 2
CNC(=O)c1c(NC(=O)c2ccc(S(=O)(=O)N3CCCCC3C)cc2)sc2c1CCN(C)C2 (stereo not given) | 3 | 408 | -2 | 22* | -10 | 1 | -3 | 2 | -6 | 30*
CC(CCc1ccccc1)NC(=O)c1ccc(C(=O)NC(C)CCc2ccccc2)cc1 (stereo not given) | -4 | 348 | -3 | -5 | 10 | 10 | . | . | . | .
O=C(O)CCC(=O)Nc1ccc(C(=O)OCC(=O)c2ccc(Cl)cc2Cl)cc1 | 0 | 386 | 1 | -3 | -6 | 10 | . | . | . | .
O=C(Nc1ccc2cccnc2c1)c1ccc(Br)cc1 | 1 | 177 | 4 | 0 | 13 | 5 | . | . | . | .
NC(=O)c1cnn2c(C(F)(F)F)cc(-c3ccc(F)cc3)nc12 | 1 | 410 | 1 | 16* | -12 | 30 | -5 | -1 | -8 | 16*
O=C(N/N=C/c1cc([N+](=O)[O-])ccc1Cl)c1ccc2nc[nH]c2c1 | -2 | 165 | 5 | 0 | -3 | 18 | . | . | . | .
CC(=O)Nc1cccc(Oc2nc(C(F)(F)F)nc3ccccc23)c1 | -4 | 873 | 0 | 14* | -4 | -3 | -3 | -1 | -7 | 26*
CC(=O)c1ccc2noc(-c3ccccc3)c2c1 | -2 | 298 | 2 | -1 | -12 | 24 | . | . | . | .
CS(=O)(=O)N(CCC#N)Cc1ccco1 | -2 | 299 | 7 | -1 | 1 | 10 | . | . | . | .
Cc1cc(=O)oc2c3c(cc(OCC(=O)N4CCC[C@H]4C(=O)O)c12)OC(C)(C)CC3 | -2 | 220 | 1 | 26* | -3 | 45 | -3 | 46* | -3 | 29*
O=C(CN1C(=O)NC2(CCCC2)C1=O)Nc1ccc(F)c([N+](=O)[O-])c1 | -2 | 185 | -4 | 0 | 4 | -4 | . | . | . | .
COc1cnc(-c2ccccn2)nc1Oc1cccc(C(F)(F)F)c1 | -5 | 174 | 2 | 45* | 13 | -4 | -5 | -29 | -5 | 60*
COc1cc2oc3ccc(C#Cc4ccccn4)cc3c(=O)c2cc1OC | . | 506 | 2 | . | . | . | . | . | . | .
Cn1c2ccccc2c(=O)c2cc(C#Cc3ccccn3)ccc21 | -3 | 295 | 2 | 14* | -5 | 32 | -2 | -8 | -5 | 17*
CCc1cc(=O)oc2c(C)c(OCC(=O)NCCCn3ccnc3)ccc12 | 0 | i | 1 | 23* | -13 | 15 | -3 | -1 | -7 | 34*
CC(C)c1ccc(NC(=O)c2cccc(Br)c2)cc1 | -3 | 562 | -6 | -3 | 2 | -9 | . | . | . | .
O=C(CSc1nnc(NC(=O)c2ccc(F)cc2F)s1)NC1CCCC1 | -2 | 186 | 3 | 3 | -12 | -12 | . | . | . | .
Cc1c(CCO)c(=O)n2c([nH]c3ccccc32)c1C#N | -2 | 181 | 6 | 21* | 8 | 0 | -2 | -4 | -5 | 30*
Cn1cc([N+](=O)[O-])c(C(=O)NC2CCCC2)n1 | -2 | . | . | -2 | -2 | 10 | . | . | . | .
CCn1c(CCCCc2n[nH]c(=S)n2CC)n[nH]c1=S | -5 | 336 | 0 | 0 | 3 | -6 | . | . | . | .
Cn1c(SCC(=O)O)nc2sc3c(c2c1=O)CCC3 | -2 | 152 | . | 14* | 10 | -8 | -4 | 30* | -6 | 22*
CCN(CC)CCNc1ncnc2c1sc1nc(N3CCOCC3)c3c(c12)CCCC3 | -3 | 42 | 0 | 15* | 2 | 8 | -4 | 0 | -7 | 33*
OC1=C(O)c2nc3cc(C(F)(F)F)ccc3nc21 | 1 | 165 | -2 | 17* | 5 | 38 | -4 | -1 | -6 | 2
Cc1c(OCC(=O)NCc2ccccn2)ccc2c(-c3ccccc3)cc(=O)oc12 | -2 | 122 | -1 | -3 | -10 | 8 | . | . | . | .
O=[N+]([O-])c1ccccc1Nc1nc(-c2cccnc2)cs1 | -4 | 322 | -6 | 16* | -5 | 9 | -3 | -3 | -10 | 27*
SMILES | IMP-1 inh-1 | T cell HTS | CTSL1 counter | VIM-2 inh | p-CIP stab down | SUMO HTRF inh | IMP-1 inh-2 | VIM-2 FRET ctr | TEM-1 counter | VIM-2 confirm 2
COc1ccccc1OCCn1cc(/C=N/NC(=O)c2ccncc2)c2ccccc21 | -2 | 536 | 3 | -6 | -11 | 10 | . | . | . | .
CCOc1ccc(CCNC(=O)c2ccc(=O)[nH]c2)cc1OCC | -2 | 0 | 3 | 27* | -3 | 11 | -2 | -4 | -1 | 2
CC(NC(=O)C1CCN(S(=O)(=O)c2ccc3nc4c(c(C(=O)O)c3c2)CCCC4)CC1)c1ccccc1 (stereo not given) | 0 | 474 | 2 | -3 | -4 | 6 | . | . | . | .
COc1cc(OC)c2nc(C)c3c(c2c1)N(c1ccc(O)cc1)CC3 | -1 | 430 | 5 | 57* | -10 | -27 | -4 | -31 | -6 | 69*
COc1ccc(C(=O)Nc2ccc(N3CCN(C)CC3)cc2)cc1[N+](=O)[O-] | -4 | i | -6 | 34* | -18 | 12 | -3 | -1 | -7 | 60*
COc1ccc(/C=C(/NC(=O)c2ccco2)C(=O)NCc2ccco2)cc1OC | 2 | 234 | -5 | 1 | -22 | -4 | . | . | . | .
Cc1cc(NCCOCCO)n2c(nc3ccccc32)c1C#N | -3 | 178 | 3 | 33* | -6 | 28 | -4 | -9 | -4 | 50*
COc1ccccc1-c1nc(C#N)c(NCCCn2ccnc2)o1 | -1 | 834 | 0 | 18* | 6 | 8 | -4 | -6 | -5 | 35*
COc1cc(NC(=O)Cn2c(C)cc3ccccc3c2=O)cc(OC)c1OC | 1 | 219 | 2 | 2 | -3 | 4 | . | . | . | .
Cc1c(CC(=O)O)c(=O)oc2c(C)c(OCc3ccc(F)cc3F)ccc12 | -1 | 180 | 1 | -1 | -11 | 30 | . | . | . | .
O=C(NCc1ccc(Cl)cc1)C(=O)NCC1OCCN1S(=O)(=O)c1cc(F)ccc1F (stereo not given) | -3 | 594 | 2 | -3 | -6 | -11 | . | . | . | .
CCN(CC)C(=O)Cn1c(C)c(/C=C/c2cc[n+](C)cc2)c2ccccc21 | 2 | 220 | 3 | 3 | -64 | 20 | . | . | . | .
Cc1cc(C)n2cc(CSc3nnc(-c4ccccc4)o3)nc2n1 | 1 | 602 | -4 | 16* | -7 | 42 | -3 | 30* | -3 | 21*
COC(=O)c1ccc(NC(=O)CN2CCN(CCO)CC2)cc1 | 2 | 543 | -1 | 1 | -12 | -2 | . | . | . | .
COc1ccccc1CNC(=O)c1nn(C)c2c1CS(=O)(=O)c1ccccc1-2 | -1 | 461 | 1 | -1 | 8 | -4 | . | . | . | .
O=C(OC1CCCCC1)c1ccc2c(c1)C1C=CCC1C(C(=O)O)N2 (stereo not given) | -2 | . | . | -3 | 1 | -7 | . | . | . | .
